Laboratory results published in ChEMBL document CHEMBL1146297, “Synthesis of 2'-paclitaxel methyl 2-glucopyranosyl succinate for specific targeted delivery to cancer cells” (Bioorg Med Chem Lett, 2007).
In brackets after ≈: the same amount, converted by molar mass.

What was measured:
MCF7 [1] = assay: Cytotoxicity against human MCF7 cells; type: functional, cell-based
Procedure, shortened: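 Human MCF-7 breast cancer cells were tested in a panel of eight cancer lines plus RPTEC normal renal epithelial cells, with growth inhibition measured across a concentration range. IC50 is the concentration giving 50% inhibition, taken as the mean of at least three independent experiments with SD under 10%.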

[2] = Cytotoxicity against human TW01 cells; type: functional, cell-based
[3] = Solubility in water; type: physicochemical
NCI-H226 = assay: Cytotoxicity against human NCI-H226 cells; type: functional, cell-based
A498 = assay: Cytotoxicity against human A498 cells; type: functional, cell-based
HCT-116 = assay: Cytotoxicity against human HCT116 cells; type: functional, cell-based
RPTEC [4] = assay: Cytotoxicity against human RPTEC cells; type: cell-based
[5] = Half life in human serum; type: ADME, cell-free
Procedure, shortened: (§1)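 Compound incubated in human serum at 4 µg/mL serum and 37 °C. It was then extracted with dichloromethane, and the remaining intact material was quantified by reverse-phase HPLC on a C18 column. Sampling ran up to 96 h, and stability is expressed as percent remaining.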

[6] = Stability in human serum for 4 hrs; type: ADME, cell-free; details: read-out: Stability; procedure, shortened: as §1
[7] = Cytotoxicity against human MES-SA cells; type: functional, cell-based
MKN-45 = assay: Cytotoxicity against human MKN45 cells; type: functional, cell-based
[8] = Cytotoxicity against human Hep3B cells; type: functional, cell-based, Hep 3B2
RPTEC [9] = assay: Selectivity index, IC50 for MCF7 cells to human RPTEC cells; type: functional
Procedure, shortened: (§2)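 Selectivity index is the IC50 in the cancer line (MCF-7 or NPC-TW01) divided by the IC50 in normal RPTEC cells. Each IC50 is the mean of at least three independent experiments.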

RPTEC [10] = assay: Selectivity index, IC50 for TW01 cells to human RPTEC cells; type: functional; procedure, shortened: as §2
MCF7 [11] = assay: Cytotoxicity against human MCF7 cells at 25 ng/mL; type: functional

| half-life [5] [h] | remaining at 4 h [6] [%] | SMILES | IC50 (MCF7 [1]) [nM] | IC50 [2] [nM] | solubility [3] [µg/mL] | IC50 (NCI-H226) [nM] | IC50 (A498) [nM] | IC50 (HCT-116) [nM] | IC50 (RPTEC [4]) [nM] | IC50 [7] [nM] | IC50 (MKN-45) [nM] | IC50 [8] [nM] | Ratio IC50 (RPTEC [9]) | Ratio IC50 (RPTEC [10]) | Activity (MCF7 [11]) [%] |
| --- | --- | --- | --- | --- | --- | --- | --- | --- | --- | --- | --- | --- | --- | --- | --- |
| 66 | 85 | CO[C@H]1O[C@H](CO)[C@@H](O)[C@@H](O)[C@H]1OC(=O)CCC(=O)O[C@@H](C(=O)O[C@H]1C[C@@]2(O)[C@@H](OC(=O)c3ccccc3)[C@@H]3[C@]4(OC(C)=O)CO[C@@H]4C[C@H](O)[C@@]3(C)C(=O)[C@H](OC(C)=O)C(=C1C)C2(C)C)[C@@H](NC(=O)c1ccccc1)c1ccccc1 | 0.7 | 7.2 | 350 (≈ 310 µM) | 114 | 258 | 25.6 | 1580 | 9.1 | 14.1 | 60.3 | 0.0004 | 0.0046 | – |
| – | – | CC(=O)O[C@H]1C(=O)[C@@]2(C)[C@H]([C@H](OC(=O)c3ccccc3)[C@]3(O)C[C@H](OC(=O)[C@H](O)[C@@H](NC(=O)c4ccccc4)c4ccccc4)C(C)=C1C3(C)C)[C@]1(OC(C)=O)CO[C@@H]1C[C@@H]2O [PACLITAXEL] | 0.5 | 0.3 | < 4 | 6.8 | 61 | 0.6 | 0.9 | 0.5 | 0.5 | 5.4 | 0.56 | 0.33 | – |
| – | – | CC(=O)O[C@H]1C(=O)[C@@]2(C)[C@H]([C@H](OC(=O)c3ccccc3)[C@]3(O)C[C@H](OC(=O)[C@H](OC(=O)CCC(=O)O)[C@@H](NC(=O)c4ccccc4)c4ccccc4)C(C)=C1C3(C)C)[C@]1(OC(C)=O)CO[C@@H]1C[C@@H]2O | – | – | – | – | – | – | – | – | – | – | – | – | 50 |
